Results gathered from unrelated publications.
Protocols differ between the studies behind these lines.
ABL1 Y253F phosphorylated: Tyrosine-protein kinase ABL1, phosphorylated (ABL1, Homo sapiens, UniProt P00519, Y253F)
ABL1 H396P non-phosphorylated: Tyrosine-protein kinase ABL1, non-phosphorylated (ABL1, Homo sapiens, UniProt P00519, H396P)
ABL1 F317I phosphorylated: Tyrosine-protein kinase ABL1, phosphorylated (ABL1, Homo sapiens, UniProt P00519, F317I)
ABL1 F317L phosphorylated: Tyrosine-protein kinase ABL1, phosphorylated (ABL1, Homo sapiens, UniProt P00519, F317L)
ABL1 T315I phosphorylated: Tyrosine-protein kinase ABL1, phosphorylated (ABL1, Homo sapiens, UniProt P00519, T315I)
ABL1 T315I non-phosphorylated: Tyrosine-protein kinase ABL1, non-phosphorylated (ABL1, Homo sapiens, UniProt P00519, T315I)

O=C(NCC1CCOCC1)c1n[nH]cc1NC(=O)c1c(F)cccc1F — remaining binding (ABL1 Y253F phosphorylated; binding; competition with immobilised ligand; 1 µM): 86%
CN([C@@H]1CCc2c(CC(=O)O)c3cc(S(C)(=O)=O)ccc3n2C1)S(=O)(=O)c1ccc(F)cc1 — remaining binding (Tyrosine-protein kinase ABL1, phosphorylated (ABL1, Homo sapiens, UniProt P00519, H396P); cell-free assay; competition with immobilised ligand; 1 µM): 78%
COc1cnc(Nc2cccc(S(N)(=O)=O)c2)nc1N1CCN(c2ccccc2)C(=O)C1 — remaining binding (ABL1 H396P non-phosphorylated; binding; competition with immobilised ligand; 1 µM): 58%
Nc1ncc2c(n1)-c1c([nH]c3ccc(C#CC4CC4)cc13)CCCC2 — remaining binding (ABL1 F317I phosphorylated; binding; competition with immobilised ligand; 1 µM): 86%
CN(c1ccnc(CNc2nc(Nc3ccc4c(c3)CC(=O)N4)ncc2C(F)(F)F)n1)S(C)(=O)=O — remaining binding (Tyrosine-protein kinase ABL1, phosphorylated (ABL1, Homo sapiens, UniProt P00519, M351T); cell-free assay; competition with immobilised ligand; 1 µM): 62%
CN(C)c1ncc(F)c(-c2cnn3ncccc23)n1 — remaining binding (Tyrosine-protein kinase ABL1 (ABL1, Homo sapiens, UniProt P00519, H396P); binding; 1 µM): 80%
Cc1nc(Cc2cccc(C(F)(F)F)c2)sc1-c1ccc(C(N)=O)nc1 — remaining binding (ABL1 F317I phosphorylated; binding; 1 µM): 83%
O=C(c1ccc(Nc2ncc(Cl)c(-c3ccc(Cl)s3)n2)cc1)N1CCC(N2CCCC2)CC1 — remaining binding (ABL1 F317L phosphorylated; binding; competition with immobilised ligand; 1 µM): 58%
C[C@@H](c1ccc(-n2cnc3c(N)ncnc32)cc1)N1CCc2nn(C)c(Cc3ccccc3)c2C1=O — remaining binding (ABL1 F317L phosphorylated; binding; competition with immobilised ligand; 0.1 µM): 49%
COCCOc1nc(-c2ccc(Cl)nc2)nc2c1CN(C(=O)c1ncn3ccccc13)CC2 — remaining binding (ABL1 T315I phosphorylated; cell-free assay; competition with immobilised ligand; 0.1 µM): 100%
C[C@H]1CCN(c2nccc(-c3cnn4ncccc34)n2)C1 — remaining binding (Tyrosine-protein kinase ABL1 (ABL1, Homo sapiens, UniProt P00519, M351T); binding; 1 µM): 75%
O=C(Nc1cnc(Oc2ccc(F)cc2)nc1)N1CCc2ncccc2[C@@H]1c1ccc(F)cc1 — remaining binding (ABL1 T315I non-phosphorylated; cell-free assay; competition with immobilised ligand; 1 µM): 100%
CCN1CCN(Cc2ccc(C(=O)Nc3ccc(C)c(Oc4ccc5c(c4)CC(=O)N5)c3)cc2C(F)(F)F)CC1 — remaining binding (Tyrosine-protein kinase ABL1, non-phosphorylated (ABL1, Homo sapiens, UniProt P00519, F317L); binding; competition with immobilised ligand; 1 µM): 2.9%
O=C(Nc1c[nH]nc1C(=O)NC1CCNCC1)c1cc(F)cc(F)c1 — remaining binding (ABL1 Y253F phosphorylated; binding; competition with immobilised ligand; 1 µM): 100%
O=C(NCCCN1CCOCC1)c1ccc(Nc2ncc(Cl)c(-c3ccc(Cl)s3)n2)cc1 — remaining binding (ABL1 T315I non-phosphorylated; binding; competition with immobilised ligand; 1 µM): 4.5%
O=C(N1CCS(=O)(=O)CC1)N1C[C@H](c2ccc(OC(F)(F)F)cc2)C[C@H](c2nc(C3CC3)no2)C1 — remaining binding (ABL1 T315I phosphorylated; cell-free assay; competition with immobilised ligand; 1 µM): 100%
CN(CCCC(F)(F)F)c1nccc(-c2cnn3ncccc23)n1 — remaining binding (Tyrosine-protein kinase ABL1 (ABL1, Homo sapiens, UniProt P00519, E255K); binding; 1 µM): 98%
COc1cnc(Nc2cccc(S(N)(=O)=O)c2)nc1N1CCN(c2ccccc2)CC1 — remaining binding (ABL1 T315I phosphorylated; binding; competition with immobilised ligand; 1 µM): 88%
Cc1cnc(Nc2ccc(C(=O)N3CCC(N4CCCC4)CC3)cc2)nc1-c1cc2ccccc2s1 — remaining binding (ABL1 H396P non-phosphorylated; binding; competition with immobilised ligand; 1 µM): 0.1%
N[C@@H]1CCN(c2nccc(-c3cnn4ncccc34)n2)C1 — remaining binding (Tyrosine-protein kinase ABL1 (ABL1, Homo sapiens, UniProt P00519, T315I); binding; 1 µM): 95%
C=CC(=O)N1CCC(C(=O)NCC(=O)N2CCN(c3nc(-c4cnc(N)nc4C(F)F)nc(N4CCOCC4)n3)CC2)CC1 — remaining binding (ABL1 F317L phosphorylated; binding; competition with immobilised ligand; 1 µM): 100%
O=C(c1ccc(Nc2nccc(-c3cc4ccccc4s3)n2)cc1)N1CCC(N2CCCC2)CC1 — remaining binding (Tyrosine-protein kinase ABL1, non-phosphorylated (ABL1, Homo sapiens, UniProt P00519, Q252H); binding; competition with immobilised ligand; 1 µM): 9.8%
